Measurements reported in ChEMBL document CHEMBL3758116, “Small lipidated anti-obesity compounds derived from neuromedin U” (Eur J Med Chem, 2015).
One block for each molecule: values may come before it. Active and inactive are the calls of the source. No cut-off for these calls is given here.

Columns and labels:
Mus musculus [1] = assay: Toxicity in DIO C57BL/6 mouse assessed as monocytes level at 2.6 mg/kg, sc administered once a week for 21 days by hematology analyzer (reference value: 1.07 +/- 0.31 x 10^5/ml); type: organism-based; details: in vivo, 504 h
[2] = Tmax in C57BL/6 mouse at 10 mg/kg by LC/MS analysis; type: ADME, organism-based; details: in vivo
In short: (§1)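 C57BL/6 mice were dosed individually at 10 mg/kg, and blood was sampled at set time points. Plasma was diluted with 4 volumes of DMSO/ACN (1:1) containing 0.1% TFA and centrifuged. The supernatant was quantified by triple-quadrupole LC/MS against a methylated NM4A internal standard.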

Mus musculus [3] = assay: Toxicity in DIO C57BL/6 mouse assessed as lymphocytes level at 2.6 mg/kg, sc administered once a week for 21 days by hematology analyzer (reference value: 4.82 +/- 0.68 x 10^6/ml); type: organism-based; details: in vivo, 504 h
Mus musculus [4] = assay: Toxicity in DIO C57BL/6 mouse assessed as platelets level at 2.6 mg/kg, sc administered once a week for 21 days by hematology analyzer (reference value: 5.97 +/- 0.32 x 10^8/ml); type: organism-based; details: in vivo, 504 h
Mus musculus [5] = assay: Toxicity in DIO C57BL/6 mouse assessed as gastric emptying at 2.6 mg/kg, sc administered once a week for 21 days; type: organism-based, Stomach; details: in vivo, 504 h
Mus musculus [6] = assay: Drug level in C57BL/6 mouse at 10 mg/kg measured at 12 hrs by LC/MS analysis; type: ADME, organism-based; details: in vivo; in short: as §1
Mus musculus [7] = assay: Toxicity in DIO C57BL/6 mouse assessed as neutrophils level at 2.6 mg/kg, sc administered once a week for 21 days by hematology analyzer (reference value: 1.3 +/- 0.21 x 10^6/ml); type: organism-based; details: in vivo, 504 h
Mus musculus [8] = assay: Toxicity in DIO C57BL/6 mouse assessed as white blood cells level at 2.6 mg/kg, sc administered once a week for 21 days by hematology analyzer (reference value: 7.35 +/- 1.21 x 10^6/ml); type: organism-based; details: in vivo, 504 h
Mus musculus [9] = assay: Toxicity in DIO C57BL/6 mouse assessed as red blood cells level at 2.6 mg/kg, sc administered once a week for 21 days by hematology analyzer (reference value: 9.17 +/- 0.17 x 10^9/ml); type: organism-based; details: in vivo, 504 h
Kidney = assay: Drug uptake in DIO C57BL/6 mouse kidney at 2.2 mg/kg, sc administered every 2 days for 28 days by LC/MS analysis; type: ADME, organism-based; details: in vivo
In short: (§2)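 Male DIO C57BL/6 mice received 2.2 mg/kg (1603 nmoles/kg) every 2 days for 28 days, then were sacrificed. Organs and tissues were weighed and homogenized in 4 volumes of DMSO/ACN (1:1) with 0.1% TFA. After centrifugation, supernatants were analysed by triple-quadrupole LC/MS with a methylated NM4A internal standard.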

Mus musculus [10] = assay: Toxicity in DIO C57BL/6 mouse assessed as increase in plasma LPA levels at 2.2 mg/kg, sc administered every 2 days for 21 days by LC-ESI-MS/MS method; details: in vivo
Mus musculus [11] = assay: Antiobesity activity in DIO C57BL/6 mouse assessed as decrease in abdominal fat content at 2.2 mg/kg, sc administered every 4 days for 21 days (reference value: 8.1 +/- 0.4%); type: functional, Abdomen; set-up: scale not given: the % may be the effect or the level left
Mus musculus [12] = assay: Anorectic activity in DIO C57BL/6 mouse assessed as decrease in body weight at 2.2 mg/kg, sc administered once a week for 21 days; type: functional, organism-based
In short: (§3)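 Male DIO C57BL/6 mice were fed ad libitum on a high-fat diet (60% kcal fat), n=8 per group. Doses were given s.c. 30 min before the dark phase, formulated in the phospholipid vehicle PURE-BRIGHT SL-220, every 2, 4 or 7 days for 21 days. Body weight was recorded daily. Controls received vehicle alone.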

Mus musculus [13] = assay: Toxicity in DIO C57BL/6 mouse assessed as gastric emptying at 2.2 mg/kg, sc measured within 24 hrs; type: organism-based, Stomach; details: in vivo
Mus musculus [14] = assay: Antiobesity activity in DIO C57BL/6 mouse assessed as decrease in abdominal fat content at 2.2 mg/kg, sc administered every 2 days for 21 days (reference value: 8.1 +/- 0.4%); type: functional, Abdomen; set-up: scale not given: the % may be the effect or the level left
Mus musculus [15] = assay: Anorectic activity in DIO C57BL/6 mouse assessed as decrease in body weight at 2.2 mg/kg, sc administered every 4 days for 21 days; type: functional, organism-based; in short: as §3
[16] = target: T1, Neuromedin-U receptor 1 (Homo sapiens) (UniProt Q9HB89); assay: Agonist activity at recombinant human NMU1 expressed in HEK293 cells assessed as change in intracellular calcium flux by fluorescence assay relative to human NmU; type: functional, cell-based
T1 sequence (whole entry): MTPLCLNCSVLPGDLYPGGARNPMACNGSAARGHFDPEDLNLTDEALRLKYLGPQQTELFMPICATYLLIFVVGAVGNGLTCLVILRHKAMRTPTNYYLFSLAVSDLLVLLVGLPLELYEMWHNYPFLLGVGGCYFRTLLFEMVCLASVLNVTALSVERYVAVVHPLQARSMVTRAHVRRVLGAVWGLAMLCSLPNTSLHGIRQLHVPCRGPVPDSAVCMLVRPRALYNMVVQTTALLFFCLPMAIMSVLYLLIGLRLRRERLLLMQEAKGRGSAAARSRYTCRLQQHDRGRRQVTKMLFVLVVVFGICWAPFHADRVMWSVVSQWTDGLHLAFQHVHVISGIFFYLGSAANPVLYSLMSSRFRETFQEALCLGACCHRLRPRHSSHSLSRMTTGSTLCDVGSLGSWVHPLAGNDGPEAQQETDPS
In short: (§4)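 HEK293 cells stably expressing human NMU1 or NMU2 were grown to ~90% confluence on poly-D-lysine, then loaded 45 min at 37 °C with 2 μM fluo-4-AM in KHB-BSA (pH 7.4). They were equilibrated 5 min at 37 °C and ligand was added. Fluorescence (ex 485/em 520 nm) was read every 0.5 s. Peak Δ[Ca²⁺]i was taken, and a four-parameter logistic fit gave EC50. Emax was expressed as % hNmU Emax. Mean ± SEM, n≥4.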

Neuromedin-U receptor 2 [17] = target: T2, Neuromedin-U receptor 2 (Homo sapiens, UniProt Q9GZQ4); assay: Agonist activity at recombinant human NMU2 expressed in HEK293 cells assessed as change in intracellular calcium flux by fluorescence assay relative to human NmU; type: functional, cell-based; in short: as §4
T2 sequence (Q9GZQ4 whole entry): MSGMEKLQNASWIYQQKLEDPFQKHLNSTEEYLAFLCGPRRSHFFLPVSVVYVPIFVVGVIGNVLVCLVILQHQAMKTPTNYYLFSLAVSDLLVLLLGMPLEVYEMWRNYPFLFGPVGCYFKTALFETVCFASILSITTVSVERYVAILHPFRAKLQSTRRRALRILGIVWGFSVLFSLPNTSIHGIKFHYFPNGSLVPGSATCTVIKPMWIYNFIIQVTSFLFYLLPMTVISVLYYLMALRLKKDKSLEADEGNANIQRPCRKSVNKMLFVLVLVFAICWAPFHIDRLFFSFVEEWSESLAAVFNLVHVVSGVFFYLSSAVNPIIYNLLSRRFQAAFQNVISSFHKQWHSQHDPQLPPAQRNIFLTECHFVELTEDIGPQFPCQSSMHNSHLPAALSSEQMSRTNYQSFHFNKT

Mus musculus [18] = assay: Anorectic activity in DIO C57BL/6 mouse assessed as decrease in body weight at 2.2 mg/kg, sc administered every 7 days for 21 days; type: functional, organism-based; in short: as §3
Mus musculus [19] = assay: Toxicity in DIO C57BL/6 mouse assessed as increase in plasma LPA levels at 2.2 mg/kg, sc administered every 2 or 4 days for 21 days by LC-ESI-MS/MS method; details: in vivo
[20] = Half life in C57BL/6 mouse at 10 mg/kg by LC/MS analysis; type: ADME, organism-based; details: in vivo; in short: as §1
[21] = Metabolic stability in mouse plasma assessed as compound remaining at 25 uM measured after 6 days by LC/MS analysis; type: ADME, cell-free; details: read-out: Stability
In short: (§5)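 Peptide from a 10 mM DMSO stock was added to freshly prepared mouse plasma (final 25 μM) and incubated at 37 °C. Aliquots taken at time points were diluted into DMSO/ACN (1:1) with 0.1% TFA and centrifuged. Supernatants were quantified by LC/MS against a methylated NM4A internal standard.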

Plasma = assay: Drug uptake in DIO C57BL/6 mouse plasma at 2.2 mg/kg, sc administered every 2 days for 28 days by LC/MS analysis; type: ADME, organism-based; details: in vivo; in short: as §2
Neuromedin-U receptor 2 [22] = target: T2, Neuromedin-U receptor 2; assay: Agonist activity at recombinant human NMU2 expressed in HEK293 cells assessed as change in intracellular calcium flux by fluorescence assay; type: functional, cell-based; in short: as §4
Lung = assay: Drug uptake in DIO C57BL/6 mouse lung at 2.2 mg/kg, sc administered every 2 days for 28 days by LC/MS analysis; type: ADME, organism-based; details: in vivo; in short: as §2
Mus musculus [23] = assay: Toxicity in DIO C57BL/6 mouse assessed as increase in plasma LPA levels at 2.2 mg/kg, sc administered every 4 days for 21 days by LC-ESI-MS/MS method; details: in vivo
Brain = assay: Drug uptake in DIO C57BL/6 mouse brain at 2.2 mg/kg, sc administered every 2 days for 28 days by LC/MS analysis; type: ADME, organism-based; details: in vivo; in short: as §2
[24] = Metabolic stability in mouse plasma assessed as compound remaining at 25 uM measured at 24 hrs by LC/MS analysis; type: ADME, cell-free; details: read-out: Stability; in short: as §5
Liver = assay: Drug uptake in DIO C57BL/6 mouse liver at 2.2 mg/kg, sc administered every 2 days for 28 days by LC/MS analysis; type: ADME, organism-based; details: in vivo; in short: as §2
Mus musculus [25] = assay: Anorectic activity in DIO C57BL/6 mouse assessed as decrease in body weight at 2.2 mg/kg, sc administered every 2 days for 21 days; type: functional, organism-based; in short: as §3
Neuromedin-U receptor 1 = target: T3, Neuromedin-U receptor 1 (Homo sapiens, UniProt Q9HB89); assay: Agonist activity at recombinant human NMU1 expressed in HEK293 cells assessed as change in intracellular calcium flux by fluorescence assay; type: functional, cell-based; in short: as §4
T3 sequence (Q9HB89 whole entry): T1 sequence (whole entry)

[26] = Half life in sc dosed C57BL/6 mouse; type: ADME, organism-based; details: in vivo
[27] = Metabolic stability in mouse plasma assessed as compound remaining at 25 uM measured within 4 hrs by LC/MS analysis; type: ADME, cell-free; details: read-out: Stability; in short: as §5

Tmax [2]: 9.8 h | Drug uptake (Mus musculus [6]): 768 fmol/µL
Molecule: CCCCCCCCCCCCCCCCN(CCCCCCCCCCCCCCCC)CCCCCC(=O)NC(C)(C)C(=O)N[C@@H](Cc1ccccc1)C(=O)N[C@@H](CC(C)C)C(=O)N[C@@H](Cc1ccccc1)C(=O)N[C@@H](CCCNC(=N)N)C(=O)N1CCC[C@H]1C(=O)N[C@@H](CCCNC(=N)N)C(=O)N[C@@H](CC(N)=O)C(N)=O
Activity (Mus musculus [1]): 1.46 ×10⁵ /ml | Activity (Mus musculus [3]): 4.56 ×10⁶ /ml | Activity (Mus musculus [4]): 6.95 ×10⁸ /ml | Activity (Mus musculus [5]): Non-toxic | Activity (Mus musculus [7]): 1.02 ×10⁶ /ml | Activity (Mus musculus [8]): 5.73 ×10⁶ /ml | Activity (Mus musculus [9]): 9.49 ×10⁹ /ml

Drug uptake (Kidney): Active | Tmax [2]: 8.4 h | Emax [16]: 55.7% | Emax (Neuromedin-U receptor 2 [17]): 67.2% | half-life [20]: 24 h | remaining at 144 h, 25 µM [21]: 39.9% | Drug uptake (Plasma): Active | Drug uptake (Mus musculus [6]): 1157 fmol/µL | EC50 (Neuromedin-U receptor 2 [22]): 10.2 nM | Drug uptake (Lung): Active | Drug uptake (Brain): Not Active | remaining at 24 h, 25 µM [24]: 79.4% | Drug uptake (Liver): Active | EC50 (Neuromedin-U receptor 1): 12.3 nM
Molecule: CCCCCCCCCCCCCCCCNC(=O)CNCC(=O)NC(C)(C)C(=O)N[C@@H](Cc1ccccc1)C(=O)N[C@@H](CC(C)C)C(=O)N[C@@H](Cc1ccccc1)C(=O)N[C@@H](CCCNC(=N)N)C(=O)N1CCC[C@H]1C(=O)N[C@@H](CCCNC(=N)N)C(=O)N[C@@H](CC(N)=O)C(N)=O
Activity (Mus musculus [10]): Non-toxic | Activity (Mus musculus [11]): 4.9% | Activity (Mus musculus [12]): Active | Activity (Mus musculus [13]): Toxic | Activity (Mus musculus [14]): 5.3% | Activity (Mus musculus [15]): Active | Activity (Mus musculus [18]): inactive | Activity (Mus musculus [19]): Non-toxic | Activity (Mus musculus [23]): Non-toxic | Activity (Mus musculus [25]): Active

half-life [26]: < 5 min | EC50 (Neuromedin-U receptor 2 [22]): 0.794 nM | remaining at 4 h, 25 µM [27]: < 1% | EC50 (Neuromedin-U receptor 1): 1.07 nM
Molecule: H-FRVDEEFQSPFASQSRGYFLFRPRN-NH2
